Data: ChEMBL document CHEMBL1156929, “Synthesis, biological evaluation, and molecular modeling of 1-benzyl-1H-imidazoles as selective inhibitors of aldosterone synthase (CYP11B2)” (J Med Chem, 2010)

Tests used:
[1] = target: T1, Cytochrome P450 11B2, mitochondrial (Homo sapiens, UniProt P19099); experiment: Inhibition of human CYP11B2 expressed in chinese hamster V79 cells; format: cell-based
T1 sequence (P19099 whole entry): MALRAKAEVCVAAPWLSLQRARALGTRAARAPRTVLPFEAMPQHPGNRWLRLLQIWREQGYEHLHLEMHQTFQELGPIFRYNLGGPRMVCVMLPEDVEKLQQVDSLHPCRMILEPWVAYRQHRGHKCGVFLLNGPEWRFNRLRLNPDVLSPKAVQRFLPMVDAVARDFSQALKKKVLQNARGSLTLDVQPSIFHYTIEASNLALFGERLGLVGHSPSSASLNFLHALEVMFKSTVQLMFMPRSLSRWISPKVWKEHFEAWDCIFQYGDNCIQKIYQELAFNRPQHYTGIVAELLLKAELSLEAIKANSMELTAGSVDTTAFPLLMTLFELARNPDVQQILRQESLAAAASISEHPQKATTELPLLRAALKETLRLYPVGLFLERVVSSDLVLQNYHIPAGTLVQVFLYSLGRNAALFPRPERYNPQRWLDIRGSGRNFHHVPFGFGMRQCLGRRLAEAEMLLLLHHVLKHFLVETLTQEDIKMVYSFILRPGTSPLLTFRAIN
In short: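 Confluent V79 cells stably overexpressing human CYP11B2, 37 °C, 5% CO2. […] Steroids were extracted from medium with diethylether at pH 10.5 and quantified by HPLC (UV 243 nm) using peak-area ratios to methylprednisolone internal standard. IC50 from at least five concentrations, fitted to vi = v0/(1+I/IC50).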

[2] = target: T2, Cytochrome P450 11B1, mitochondrial (Homo sapiens, UniProt P15538); experiment: Inhibition of human CYP11B1 expressed in chinese hamster V79 cells; format: cell-based
T2 sequence (P15538 whole entry): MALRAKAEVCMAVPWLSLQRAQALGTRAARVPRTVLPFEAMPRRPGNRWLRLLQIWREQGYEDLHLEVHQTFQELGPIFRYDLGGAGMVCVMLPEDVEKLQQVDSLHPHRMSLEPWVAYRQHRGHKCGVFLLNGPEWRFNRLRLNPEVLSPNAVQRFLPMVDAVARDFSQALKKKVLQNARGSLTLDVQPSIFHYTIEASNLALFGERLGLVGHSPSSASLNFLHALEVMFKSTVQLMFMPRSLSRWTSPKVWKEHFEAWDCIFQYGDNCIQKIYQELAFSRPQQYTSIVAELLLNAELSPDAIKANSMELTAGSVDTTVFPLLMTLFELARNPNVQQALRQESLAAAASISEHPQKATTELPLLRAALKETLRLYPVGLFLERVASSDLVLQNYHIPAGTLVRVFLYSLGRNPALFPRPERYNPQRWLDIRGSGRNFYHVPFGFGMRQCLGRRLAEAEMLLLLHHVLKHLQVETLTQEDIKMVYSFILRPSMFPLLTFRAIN

Compound	IC50 ([1]; read-out: IC50) [nM]	IC50 [1] [nM]	IC50 ([2]; read-out: IC50) [nM]	IC50 ([2]; read-out: pIC50 (converted)) [nM]
Cc1cncn1Cc1ccc(C#N)cc1	12	–	–	–
N#Cc1cccc(Cn2ccnc2)c1	> 1000	> 1000	> 1000	–
Brc1ccc(Cn2ccnc2)cc1	479	–	211	–
N#Cc1ccc(Cn2ccnc2)cc1	372	–	368	–
Fc1ccc(Cn2ccnc2)cc1	330	–	494	–
Clc1ccc(Cn2ccnc2)cc1	> 1000	> 1000	> 1000	–
c1ccc(Cn2cncc2-c2ccccc2)cc1	11	–	4.8	–
OCc1ccc(Cn2ccnc2)cc1	> 1000	> 1000	695	–
OCCCc1cncn1Cc1ccc(F)cc1	16	–	–	–
COc1ccc(Cn2cncc2-c2ccccc2)cc1	14	–	11	–
COC(=O)c1cncn1Cc1ccc(C#N)cc1	7	–	–	–
Clc1ccc(Cn2cncc2-c2ccccc2)cc1	5.8	–	25	–
Brc1ccc(Cn2cncc2-c2ccccc2)cc1	5.1	–	7	–
OCc1cccc(Cn2ccnc2)c1	1170	–	206	–
Nc1cccc(Cn2ccnc2)c1	600	–	390	–
COc1ccc(Cn2cncc2CCCO)cc1	59	–	–	–
N#Cc1ccc(Cn2cncc2-c2ccccc2)cc1	–	–	28	–
Nc1ccc(Cn2ccnc2)cc1	> 1000	> 1000	236	–
Fc1cccc(Cn2ccnc2)c1	815	–	206	–
Brc1cccc(Cn2ccnc2)c1	365	–	143	–
N#Cc1ccc(Cn2cncc2CCCO)cc1	13	–	48	–

Compound	IC50 ([1]; read-out: IC50) [nM]	IC50 [1] [nM]	IC50 ([2]; read-out: IC50) [nM]	IC50 ([2]; read-out: pIC50 (converted)) [nM]
OCCCc1cncn1Cc1ccc(Cl)cc1	55	–	44	–
N#Cc1ccc(Cn2cncc2-c2cccc(F)c2)cc1	–	–	–	32.4
N#Cc1ccc(Cn2cncc2-c2ccc(F)cc2)cc1	25	–	27	–
OCCCc1cncn1Cc1ccc(Br)cc1	6.2	–	18	–
N#Cc1ccc(Cn2cncc2Br)cc1	23	–	73	–
N#Cc1ccc(Cn2cncc2CO)cc1	29	–	–	282
N#Cc1ccc(Cn2cncc2-c2ccncc2)cc1	407	–	307	–
N#Cc1ccc(Cn2cncc2-c2ccccc2F)cc1	2.3	–	20	–
COC(=O)CCc1cncn1Cc1ccc(F)cc1	50	–	104	–
COC(=O)CCc1cncn1Cc1ccc(Cl)cc1	177	–	123	–
COC(=O)CCc1cncn1Cc1ccc(OC)cc1	121	–	111	–
Cc1ccc(-c2cncn2Cc2ccc(C#N)cc2)cc1	117	–	130	–
Cc1cccc(-c2cncn2Cc2ccc(C#N)cc2)c1	5.2	–	6.2	–
COC(=O)CCc1cncn1Cc1ccccc1	193	–	326	–
Clc1cccc(Cn2ccnc2)c1	457	–	151	–
Fc1ccc(Cn2cncc2-c2ccccc2)cc1	11	–	16	–
Cc1ccccc1-c1cncn1Cc1ccc(C#N)cc1	3.7	–	5.7	–
OCCCc1cncn1Cc1ccccc1	286	–	181	–
c1ccc(Cn2ccnc2)cc1 [BENZYLIMIDAZOLE]	1800	–	709	–
CCOC(=O)c1cncn1[C@H](C)c1ccccc1 [ETOMIDATE]	1.7	–	–	–
